Assay outcomes (PubChem)
GSTO1 counter: inhibitors of recombinant GSTO1, primary screen, counter-screen for RBBP9 inhibitor project, biochemical, fluorescence polarization | Glutathione S-transferase omega-1 (Homo sapiens), P78417 | activity-based probe fluorescence polarization | inhibition, % at 5.96 µM | 300,000 tested, 1.1% active | AID 1974, 2009;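 active = inhibition above the campaign mean inhibition plus 3 SD, cut at about 35% in these data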;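 also: 0% = GSTO1-1 with DMSO and 100% = wells lacking GSTO1-1 enzyme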
PRMT1 FP inh: PRMT1 methyltransferase inhibitors, primary screen, biochemical, fluorescence polarization. Protein arginine N-methyltransferase 1 (Homo sapiens), Q99873. recombinant PRMT1, activity-based probe fluorescence polarization. inhibition, % at 2.79 µM. 370,000 tested, 1.3% active;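 active = inhibition above about 21% made by adding two undisclosed values, limit read from the data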
eLon inh: inhibitors of E. coli Lon protease, primary screen, biochemical, fluorescence polarization; P0A9M0; purified E. coli Lon protease; inhibition, % at 7.94 µM; 360,000 tested, 0.42% active; AID 602123, 2011; in the data active = inhibition above about 13%, passing the limit was not always enough;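 also: 0% = enzyme with probe and DMSO and 100% = no enzyme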
TDP2 inh: human TDP2 enzyme inhibitors, primary screen, biochemical, epi absorbance, recombinant enzyme | Tyrosyl-DNA phosphodiesterase 2 (Homo sapiens), O95551 | T5PNP hydrolysis, p-nitrophenol absorbance 415 nm | inhibition, % at 12.8 µM | 370,000 tested, 0.34% active | AID 720702, 2013;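 active = inhibition above the mean of all tested compounds plus 3 SD, set per campaign, cut at about 25% in these data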;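 also: 0% = DMSO with enzyme and 100% = buffer with substrate but no TDP2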
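test system = human TDP2 enzyme | input = TDP2 enzyme at 120 nM final | medium = 50 mM Tris-HCl pH 7.5 with Mg2+, KCl, DTT, BSA | also added = T5PNP substrate, 5 mM | times = 2 h at 37 °C | technique = epi absorbance | benchmarks = high control without enzyme, low control DMSO plus TDP2 | replication = each compound tested once, singlicate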
PAD4 inh: human PAD4 inhibitors, primary screen, biochemical, fluorescence polarization, 1536-well format; Protein-arginine deiminase type-4 (Homo sapiens), Q9UM07; recombinant PAD4, RCA probe fluorescence polarization; inhibition, % at 6.36 µM; 330,000 tested, 0.41% active;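 active = percent inhibition above a cutoff equal to the mean of all tested compounds plus 3 SD, cut at about 15% in these data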;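 also: 0% = PAD4 with RCA probe and DMSO and 100% = probe without PAD4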
Target sequence (Q9UM07 whole entry, looked up): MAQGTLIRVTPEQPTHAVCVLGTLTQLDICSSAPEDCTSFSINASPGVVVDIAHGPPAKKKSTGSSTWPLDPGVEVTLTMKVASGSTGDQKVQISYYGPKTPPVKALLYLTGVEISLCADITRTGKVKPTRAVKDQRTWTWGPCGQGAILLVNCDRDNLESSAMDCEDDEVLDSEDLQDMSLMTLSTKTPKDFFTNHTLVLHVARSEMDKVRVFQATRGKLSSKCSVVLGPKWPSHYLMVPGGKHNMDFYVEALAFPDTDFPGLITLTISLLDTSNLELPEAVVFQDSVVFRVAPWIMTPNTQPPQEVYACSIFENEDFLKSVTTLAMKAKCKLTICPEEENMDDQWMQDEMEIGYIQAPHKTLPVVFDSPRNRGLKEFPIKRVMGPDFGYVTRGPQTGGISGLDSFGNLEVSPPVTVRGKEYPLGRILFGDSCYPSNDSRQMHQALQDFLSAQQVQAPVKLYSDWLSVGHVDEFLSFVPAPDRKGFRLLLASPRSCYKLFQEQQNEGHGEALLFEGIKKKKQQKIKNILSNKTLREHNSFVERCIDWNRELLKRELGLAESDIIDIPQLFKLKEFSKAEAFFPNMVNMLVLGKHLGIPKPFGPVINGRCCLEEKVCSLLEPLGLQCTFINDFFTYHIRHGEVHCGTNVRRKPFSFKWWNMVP
PAD4 confirm: human PAD4 inhibitors, confirmation, biochemical, fluorescence polarization | shares compounds with PAD4 inh | recombinant PAD4, RCA probe fluorescence polarization | inhibition, % at 6.36 µM | 1,200 tested, 28% active;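 active = mean inhibition across replicates above the hit cutoff set by the earlier primary screen, cut at about 15% in these data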;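 also: inhibitors block active-site labeling by the probe so polarization falls; 0% = PAD4 with probe and DMSO and 100% = probe without PAD4 enzyme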
* = called active by the depositor. Sampled rows, rich in hits. Any-hit rate of the full collection: about 2.5%.

Results for COc1ccc(C(C(=O)NC2CCCC2)N(C(=O)c2ccoc2C)c2ccc(C)cc2)cc1 (stereo unspecified) ?
GSTO1 counter: 2; PRMT1 FP inh: -3; eLon inh: 1; TDP2 inh: -3; PAD4 inh: -1

How did CC1CC(C)(C)N2C(=O)C3(Nc4ccccc4S3)c3cccc1c32 (stereo unspecified) do in these assays?
GSTO1 counter: 4; eLon inh: -11; PAD4 inh: 23*; PAD4 confirm: 28*

What do the screens show for `Cc1ccc(C2CC(=O)Oc3cc(O)ccc32)cc1` (stereo unspecified)?
GSTO1 counter: 27; PRMT1 FP inh: 3; eLon inh: -24; TDP2 inh: -7; PAD4 inh: 60*; PAD4 confirm: 63*

What do the screens show for `Cn1nnnc1Sc1ncnc2scc(-c3ccc([N+](=O)[O-])cc3)c12`?
PRMT1 FP inh: -1; eLon inh: -4; TDP2 inh: -3; PAD4 inh: 17*; PAD4 confirm: 10

Results for CCN(CC)C1CC(=O)N(c2cccc(C)c2)C1=O (stereo unspecified) ?
GSTO1 counter: -1; PAD4 inh: -1

What do the screens show for `O=S1(=O)c2c(cccc2N2CCC[C@H]2CO)OCCCN1C1CC1`?
PRMT1 FP inh: 7; TDP2 inh: 9

What do the screens show for `O[C@H](COc1ccc(OC(F)(F)F)cc1)CN1CCC(C(O)(c2ccccc2)c2ccccc2)CC1`?
PRMT1 FP inh: -1; TDP2 inh: -4

Results for Fc1ccccc1-c1cc2ccccc2cn1 ?
PRMT1 FP inh: 0; eLon inh: -3; TDP2 inh: -8; PAD4 inh: 15*; PAD4 confirm: 12

What do the screens show for `COc1ccc2c(C)cc3n[nH]c(=S)n3c2c1`?
GSTO1 counter: 3; PRMT1 FP inh: 5; eLon inh: -41; TDP2 inh: 19; PAD4 inh: 22*; PAD4 confirm: 16*

Results for Cc1cccc2c1N(C(=O)CN1C(=O)c3ccccc3C1=O)C(C)(C)c1ssc(=S)c1-2 ?
GSTO1 counter: 5; PRMT1 FP inh: 2; eLon inh: -14; TDP2 inh: 7; PAD4 inh: 27*; PAD4 confirm: 40*

Results for COc1ccc(-c2cc(C(=O)NCCN3CCOCC3)c3ccccc3n2)c(OC)c1 ?
GSTO1 counter: 14; PRMT1 FP inh: 3; eLon inh: 8; TDP2 inh: 5; PAD4 inh: 17*; PAD4 confirm: -1

Results for O=C1NCCOC(=O)[C@@H](Cc2ccc(F)cc2)C/C=C\C[C@@H]1CC(=O)N(CCO)Cc1ccccc1 ?
PRMT1 FP inh: 2; eLon inh: -5; TDP2 inh: 16; PAD4 inh: 20*; PAD4 confirm: -2

How did COc1ccc(C(=O)Nc2ccnn2C2CCN(Cc3ccccn3)CC2)cc1 do in these assays?
GSTO1 counter: -7; PRMT1 FP inh: 5; eLon inh: 6; TDP2 inh: 15; PAD4 inh: -5

How did CN(CCO)c1cccc2c1S(=O)(=O)N(Cc1cn(Cc3ccccc3C(F)(F)F)nn1)Cc1ccccc1O2 do in these assays?
PRMT1 FP inh: -6; TDP2 inh: 10

How did C=CCN1[C@H](CC(C)C)COc2cc(N3CCSCC3)ccc2S1(=O)=O do in these assays?
PRMT1 FP inh: 7; TDP2 inh: -4

How did COc1ccc(N=Cc2ccccc2O)cc1 do in these assays?
PRMT1 FP inh: -3; eLon inh: -10; TDP2 inh: 2

Results for CC(C)CC(NC(=O)c1cccs1)c1nnc(SCc2ccc(Cl)c(Cl)c2)n1C (stereo unspecified) ?
GSTO1 counter: 5; PRMT1 FP inh: 0; eLon inh: 1; TDP2 inh: -1; PAD4 inh: -3

What do the screens show for `CCC1C(=O)N=C(SCC(=O)Nc2ccc(S(N)(=O)=O)cc2)NC1=O` (stereo unspecified)?
GSTO1 counter: 10; PRMT1 FP inh: 13; eLon inh: -6; TDP2 inh: -7; PAD4 inh: 16*; PAD4 confirm: 11

Results for CC(=O)N1CCN(c2ccc(NCc3ccc(C)s3)cc2)CC1 ?
GSTO1 counter: 9; PRMT1 FP inh: 11; eLon inh: -5; TDP2 inh: 19; PAD4 inh: 14

What do the screens show for `Cc1ccc(C2=NN=C(NC(=O)CSc3nncn3C)SC2)cc1`?
GSTO1 counter: 7; PRMT1 FP inh: 94*; eLon inh: -5; TDP2 inh: -15; PAD4 inh: 67*; PAD4 confirm: 62*

How did Cc1coc2c1C(=O)C(=O)c1c-2ccc2c1CCCC2(C)C do in these assays?
GSTO1 counter: 28; PRMT1 FP inh: 17; eLon inh: 4; TDP2 inh: 10; PAD4 inh: -1

Results for COc1cccc(N2C(=O)CC(Nc3ccc(N4CCOCC4)cc3)C2=O)c1 (stereo unspecified) ?
GSTO1 counter: 7; eLon inh: 2; PAD4 inh: 31*; PAD4 confirm: 2

Results for CC1COC(c2cccn2Cc2ccccc2Cl)=N1 (stereo unspecified) ?
GSTO1 counter: 1; PRMT1 FP inh: 1; eLon inh: -20; TDP2 inh: -5; PAD4 inh: 45*; PAD4 confirm: 0

What do the screens show for `O=S1OC(c2ccccc2)c2cc(Cl)ccc21` (stereo unspecified)?
GSTO1 counter: 7; PRMT1 FP inh: 1; eLon inh: -20; TDP2 inh: 11; PAD4 inh: 40*; PAD4 confirm: 35*

Results for O=c1[nH]nc(-c2ccc(OCc3ccc(Cl)cc3Cl)cc2)o1 ?
GSTO1 counter: 11; PRMT1 FP inh: -2; eLon inh: -4; TDP2 inh: -1; PAD4 inh: 89*; PAD4 confirm: -2

Results for CCNC(=S)NNC(=O)c1csc(C)c1 ?
GSTO1 counter: 5; PRMT1 FP inh: 2; eLon inh: 1; TDP2 inh: 5; PAD4 inh: 93*; PAD4 confirm: 5

What do the screens show for `O=C(O)CCN1C(=O)C2C3CC(C2C1=O)C1C(c2ccccc2)c2sc(=O)[nH]c2SC31` (stereo unspecified)?
GSTO1 counter: 3; PRMT1 FP inh: 9; eLon inh: -3; TDP2 inh: 6; PAD4 inh: 17*; PAD4 confirm: -5

How did COCCOC(=O)c1c(C)n(C)c2ccc(OC(=O)c3c(OC)cccc3OC)cc12 do in these assays?
GSTO1 counter: -6; PRMT1 FP inh: 46*; eLon inh: 6; TDP2 inh: -3; PAD4 inh: 29*; PAD4 confirm: 23*
